The test system of assay [1] is PC43-10 CHO cells (express human RFC). The conditions noted are these: mean (SEM), previously published, cited from earlier work.
The test system of assay [2] is FRα- and PCFT-expressing tumor cells. The conditions noted are these: up; cited from earlier work.
In assay [3] the test system is RT16 CHO cells (express human FRα). The following applies: read-out: IC50 FRα RT16; without folic acid; mean (SEM); cited from earlier work.
Assay [4] has as its target FRβ (Homo sapiens, UniProt P14207). Nature of the assay: Competitive [3H]folic acid binding assay, FRβ in D4 cells. The conditions noted are these: 50 nM [3H]folic acid, folic acid = 1. An outline of the steps:
(§1)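 Cells plated 48 h ahead (~5 × 10^6) were acid-stripped of bound folate (pH 3.5 acetate/NaCl) and washed in ice-cold HEPES saline, pH 7.4. They were then incubated 15 min at 0 °C with 50 nM [3H]folic acid (0.5 Ci/mmol) across a range of unlabeled ligand concentrations. After NaOH lysis, bound label was read as pmol/mg protein.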

Assay [5] has as its system D4 CHO cells (express human FRβ). Nature of the assay: Growth inhibition assay, FRβ-expressing D4 CHO cells. The assay is classed as cell-based, Chinese hamster. The following applies: for IC50: CHO, read-out: IC50 FRβ D4; for IC50 FRβ D4: without folic acid, mean (SEM). The method in brief:
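D4 cells were seeded at ~2500–5000 per well in folate-free RPMI with 10% dialyzed FBS, 2 nM leucovorin and 2 mM L-glutamine. They were exposed to a range of drug concentrations for up to 96 h, with or without 200 nM folic acid in parallel. Viability was read by CellTiter-Blue fluorescence.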

Assay [6] has as its system PC43-10 CHO cells (express human RFC). Nature of the assay: Growth inhibition assay, RFC-expressing PC43-10 CHO cells. Type of assay: cell-based, Chinese hamster. The following applies: PC43-10, 96 h, read-out: IC50 RFC PC43-10.
In assay [7] the test system is R2/PCFT4 CHO cells (express human PCFT). Nature of the assay: Growth inhibition assay, PCFT-expressing R2/PCFT4 CHO cells. Type of assay: cell-based, Chinese hamster. The conditions noted are these: R2/PCFT4, pH 7.2, read-out: IC50 PCFT R2/PCFT4.
Assay [8] concerns the target FRα (Homo sapiens, UniProt P15328). Nature of the assay: Competitive [3H]folic acid binding assay, FRα in RT16 cells. The conditions noted are these: 50 nM [3H]folic acid, folic acid = 1. An outline of the steps: as §1
Assay [9] has as its system KB human nasopharyngeal carcinoma cells (express RFC, FRα, PCFT). Nature of the assay: Growth inhibition assay, KB human tumor cells. The assay is classed as cell-based. The conditions noted are these: for IC50: Homo sapiens, read-out: IC50 RFC/FRα/PCFT KB.
In assay [10] the test system is KB cells. Nature of the assay: Nucleoside/AICA protection of growth inhibition in KB cells. The assay is classed as cell-based, human. An outline of the steps:
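KB human nasopharyngeal carcinoma cells were grown in complete folate-free RPMI 1640 with 2 nM LCV, with a range of test compound concentrations. Runs had no additions or included 200 nM folic acid, adenosine (60 μM), thymidine (10 μM) or AICA (320 μM). Cell density was read by CellTiter Blue fluorescence and normalized to no-drug cells; experiments were performed in triplicate.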

For assay [11], the target named is T1, GARFTase (Homo sapiens, UniProt P22102).
T1 sequence (P22102 1-1010): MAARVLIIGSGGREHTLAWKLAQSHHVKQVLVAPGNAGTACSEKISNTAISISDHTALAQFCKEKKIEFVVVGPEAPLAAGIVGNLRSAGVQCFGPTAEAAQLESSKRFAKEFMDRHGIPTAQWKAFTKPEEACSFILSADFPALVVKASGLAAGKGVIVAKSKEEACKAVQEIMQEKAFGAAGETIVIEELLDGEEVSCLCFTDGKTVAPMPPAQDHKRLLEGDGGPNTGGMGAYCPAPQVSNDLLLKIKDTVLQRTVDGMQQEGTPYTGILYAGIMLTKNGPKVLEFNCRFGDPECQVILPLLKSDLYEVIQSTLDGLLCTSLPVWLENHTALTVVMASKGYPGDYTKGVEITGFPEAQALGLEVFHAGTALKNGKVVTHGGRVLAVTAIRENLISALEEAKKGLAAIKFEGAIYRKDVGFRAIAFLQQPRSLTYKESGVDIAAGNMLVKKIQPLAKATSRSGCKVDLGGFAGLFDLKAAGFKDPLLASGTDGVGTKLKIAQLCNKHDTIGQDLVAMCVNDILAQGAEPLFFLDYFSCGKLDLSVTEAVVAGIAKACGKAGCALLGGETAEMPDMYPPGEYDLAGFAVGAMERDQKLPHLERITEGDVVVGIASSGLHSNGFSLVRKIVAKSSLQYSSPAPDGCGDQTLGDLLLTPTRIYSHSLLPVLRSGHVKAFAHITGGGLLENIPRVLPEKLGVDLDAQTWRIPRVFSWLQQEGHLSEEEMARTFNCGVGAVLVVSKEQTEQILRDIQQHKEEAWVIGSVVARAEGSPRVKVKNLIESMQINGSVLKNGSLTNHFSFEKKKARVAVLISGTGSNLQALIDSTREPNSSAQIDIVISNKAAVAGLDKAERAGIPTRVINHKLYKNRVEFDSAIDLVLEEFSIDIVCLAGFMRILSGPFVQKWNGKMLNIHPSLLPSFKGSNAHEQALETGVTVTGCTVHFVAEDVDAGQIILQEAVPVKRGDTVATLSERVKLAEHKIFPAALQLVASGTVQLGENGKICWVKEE
Nature of the assay: In situ GARFTase activity assay in KB cells. The assay is classed as cell-based. The following applies: ratio of in situ GARFTase IC50s vs compound 7.

Entries after “also recorded” stand apart in the source; their conditions may differ. Where two headings read alike, the source gives them in different places.

Results on six compounds are retold here after PMC4191586 (Journal of Medicinal Chemistry, 2014).

Chain of FRβ (P14207 17-255): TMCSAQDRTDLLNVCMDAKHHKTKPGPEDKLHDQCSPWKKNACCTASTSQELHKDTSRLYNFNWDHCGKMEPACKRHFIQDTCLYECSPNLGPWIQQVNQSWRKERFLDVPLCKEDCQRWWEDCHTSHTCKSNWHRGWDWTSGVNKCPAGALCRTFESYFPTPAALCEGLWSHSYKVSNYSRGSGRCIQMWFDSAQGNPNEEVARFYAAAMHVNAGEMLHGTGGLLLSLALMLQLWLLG
Chain of FRα (P15328 25-257): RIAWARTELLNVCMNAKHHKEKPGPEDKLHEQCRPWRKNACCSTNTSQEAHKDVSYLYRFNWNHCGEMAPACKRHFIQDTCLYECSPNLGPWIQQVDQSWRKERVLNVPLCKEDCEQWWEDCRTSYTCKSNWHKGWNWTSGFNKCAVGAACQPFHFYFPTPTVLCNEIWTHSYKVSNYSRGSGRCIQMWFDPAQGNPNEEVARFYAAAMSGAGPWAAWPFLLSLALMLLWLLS

Consider `Nc1nc2[nH]c(CCCc3ccc(C(=O)N[C@@H](CCC(=O)O)C(=O)O)s3)cc2c(=O)[nH]1` [Compound 7, (S)-2-({5-[3-(2-Amino-4-oxo-4,7-dihydro-3H-pyrrolo[2,3-d]pyrimidin-6-yl)-propyl]-thiophene-2-carbonyl}-amino)-pentanedioic Acid], for which the “IC50 RFC PC43-10” value in assay [1] is “modest inhibition”. Also, the IC50 in [1] (read-out: IC50 RFC PC43-10) was 101 nM; in [3], 0.31 nM. The “increase of cell growth inhibition compared to 8” value in [2] is listed as around 10 fold.

Regarding `Nc1nc2[nH]c(CCCc3ccc(C(=O)O)s3)cc2c(=O)[nH]1` [Compound 9, 5-[3-(2-Amino-4-oxo-4,7-dihydro-3H-pyrrolo[2,3-d]pyrimidin-6-yl)-propyl]-thiophene-2-carboxylic Acid], in assay [4], the “relative binding affinity to FRβ (in words)” value is recorded as “Substantially reduced; also recorded: undetectable binding”. Besides, the IC50 in assay [5], in assay [6], in assay [7] and in assay [9] was above 1000 nM throughout. For the same compound, the “IC50 FRβ D4” value in [5] was “completely inactive”. Further, the “relative binding affinity to FRα (in words)” value in assay [8] is “Substantially reduced”.

For `Nc1nc2[nH]c(CCCc3ccc(C(=O)N[C@@H](CC(=O)O)C(=O)O)s3)cc2c(=O)[nH]1` [Compound 10, (S)-2-({5-[3-(2-Amino-4-oxo-4,7-dihydro-3H-pyrrolo[2,3-d]pyrimidin-6-yl)-propyl]-thiophene-2-carbonyl}-amino)-butanedioic Acid], the “IC50 FRβ D4” value in assay [5] is given as “substantially reduced activity”. In addition, the IC50 in assay [6], in assay [7] and in assay [9] was above 1000 nM in each case. The “relative binding affinity to FRα (in words)” value in assay [8] was “bound avidly to FRα”.

As for `Nc1nc2[nH]c(CCCc3ccc(C(=O)N[C@@H](CCCC(=O)O)C(=O)O)s3)cc2c(=O)[nH]1` [Compound 11, (S)-2-({5-[3-(2-Amino-4-oxo-4,7-dihydro-3H-pyrrolo[2,3-d]pyrimidin-6-yl)propyl]thiophene-2-carbonyl}-amino)-hexanedioic Acid], the “relative binding affinity to FRβ (in words)” value in assay [4] was “somewhat reduced”. In addition, in [10] (AICA 320 μM), the “effect of AICA on inhibition of KB cell proliferation” value is given as “abolished the inhibitory effects”. Also, the “effect of adenosine on inhibition of KB cell proliferation” value in [10] (adenosine 60 μM) was “abolished the inhibitory effects”. In addition, in [10] (thymidine 10 μM), the “effect of thymidine on inhibition of KB cell proliferation” value was “had no effect”. In addition, the IC50 in assay [6] and in assay [7] was above 1000 nM throughout. Further, the “fold less potent than 7 as GARFTase inhibitor in KB cells” value in assay [11] is on record as around 6 fold. The “fold reduction of KB potency relative to IC50 of 7” value in assay [9] (KB cells, IC50 9 nM vs 0.26 nM) was “approximately 35 fold”.

For the compound `Nc1nc2[nH]c(CCCc3ccc(C(=O)NCCCC(=O)O)s3)cc2c(=O)[nH]1` [Compound 12, 4-({5-[3-(2-Amino-4-oxo-4,7-dihydro-3H-pyrrolo[2,3-d]pyrimidin-6-yl)propyl]thiophene-2-carbonyl}-amino)-butanoic Acid], the “relative binding affinity to FRβ (in words)” value in assay [4] is given as “somewhat reduced; also recorded: distinctly reduced binding affinities”. Also, the IC50 in assay [5], in assay [6], in assay [7] and in [9] was above 1000 nM each time. Also, the “IC50 FRβ D4” value in assay [5] is recorded as “complete inactivity”. Moreover, the “relative binding affinity to FRα (in words)” value in assay [8] is recorded as “bound avidly to FRα”.

For the compound `CCC[C@H](NC(=O)c1ccc(CCCc2cc3c(=O)[nH]c(N)nc3[nH]2)s1)C(=O)O` [Compound 13, (S)-2-({5-[3-(2-Amino-4-oxo-4,7-dihydro-3H-pyrrolo[2,3-d]pyrimidin-6-yl)propyl]thiophene-2-carbonyl}-amino)-pentanoic Acid], in assay [4], the “relative binding affinity to FRβ (in words)” value is “somewhat reduced; also recorded: distinctly reduced binding affinities”. For the same compound, the IC50 in [5], in [6], in [7] and in [9] was above 1000 nM in each case. Further, in assay [5], the “IC50 FRβ D4” value is reported as “complete inactivity”. Also, in assay [8], the “relative binding affinity to FRα (in words)” value is “bound avidly to FRα”.
